Holding throughout (assay type): functional
A short description of experiment [1]: Growth inhibition of human HCT116 cells at 10 uM after 48 hrs by sulforhodamine B assay. The settings on record: HCT-116, 48 h, read-out: GI. In a few lines: (§1)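 Run at NCI on the 60-line panel. Cells grown in RPMI 1640 with 5% FBS and 2 mM L-glutamine, plated at 5000–40,000 cells/well by doubling time, and held 24 h at 37 °C before dosing. Drug (DMSO stock) given at a single final 10 µM in triplicate wells for 48 h. Adherent cells fixed with cold TCA (10% final), suspension cells with 16% TCA. SRB stain read at 515 nm. Percent growth from Tz, C and Ti.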

Experiment [2] can be described thus: Growth inhibition of human COLO205 cells at 10 uM after 48 hrs by sulforhodamine B assay. To be noted: COLO 205, 48 h, read-out: GI. In a few lines:
as §1
In general terms: In SRB staining, fixed cells bind dye roughly in proportion to their protein.

In the next experiment the test system is Malme-3M. As to the kind of experiment: Growth inhibition of human MALME-3M cells at 10 uM after 48 hrs by sulforhodamine B assay. The settings on record: read-out: GI. In a few lines: as §1
Experiment [3] in a line: Growth inhibition of human HOP92 cells at 10 uM after 48 hrs by sulforhodamine B assay. To be noted: HOP-92, 48 h, read-out: GI. In a few lines:
as §1

In a further experiment the test system is NCI-H226. As to the kind of experiment: Growth inhibition of human NCI-H226 cells at 10 uM after 48 hrs by sulforhodamine B assay. The settings on record: NCI-H226, 48 h, read-out: GI. In a few lines:
as §1

The test system of a further experiment is 786-0. As to the kind of experiment: Growth inhibition of human 786-0 cells at 10 uM after 48 hrs by sulforhodamine B assay. The settings on record: 786-0, 48 h, read-out: GI. In outline: as §1
Experiment [4] is described as follows: Growth inhibition of human IGROV1 cells at 10 uM after 48 hrs by sulforhodamine B assay. To be noted: IGROV-1, 48 h, read-out: GI. In outline: as §1
Experiment [5] is described as follows: Growth inhibition of human SKOV3 cells at 10 uM after 48 hrs by sulforhodamine B assay. The settings on record: SK-OV-3, 48 h, read-out: GI. In outline: as §1
Experiment [6] can be described thus: Growth inhibition of human HCT15 cells at 10 uM after 48 hrs by sulforhodamine B assay. To be noted: HCT-15, 48 h, read-out: GI. In a few lines: as §1
In a further experiment the test system is ACHN. As to the kind of experiment: Growth inhibition of human ACHN cells at 10 uM after 48 hrs by sulforhodamine B assay. To be noted: read-out: GI. In a few lines:
as §1

Experiment [7] in a line: Growth inhibition of human HCC2998 cells at 10 uM after 48 hrs by sulforhodamine B assay. To be noted: HCC 2998, 48 h, read-out: GI. In a few lines: as §1
The nature of experiment [8]: Growth inhibition of human SW620 cells at 10 uM after 48 hrs by sulforhodamine B assay. The settings on record: SW-620, 48 h, read-out: GI. In outline: (§2)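 NCI-60 panel, adherent cells grown in RPMI 1640 with 5% FBS and 2 mM L-glutamine, plated at 5000–40,000 cells/well and preincubated 24 h at 37 °C, 5% CO2. 10 µM final compound from DMSO stock, triplicate wells, 48 h. Fixed with cold TCA (10% final, 60 min, 4 °C) and stained with 0.4% SRB. Absorbance read at 515 nm; growth calculated against time-zero and control wells.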

The subject of the next experiment is SR. As to the kind of experiment: Growth inhibition of human SR cells at 10 uM after 48 hrs by sulforhodamine B assay. The settings on record: read-out: GI. In outline: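 NCI-60 screen. Cells were grown in RPMI 1640 with 5% FBS and 2 mM L-glutamine, plated at 5000–40,000 cells/well and held 24 h at 37 °C, 5% CO2. Single 10 µM final dose from DMSO stock, triplicate wells, 48 h. Settled cells were fixed with 80% TCA (16% final) and stained with 0.4% SRB. Dye was solubilized in 10 mM Tris and read at 515 nm. Growth was calculated against time-zero and untreated wells.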

A short description of experiment [9]: Growth inhibition of human SF268 cells at 10 uM after 48 hrs by sulforhodamine B assay. The settings on record: SF-268, 48 h, read-out: GI. In outline: as §1
Experiment [10] is described as follows: Growth inhibition of human MOLT4 cells at 10 uM after 48 hrs by sulforhodamine B assay. To be noted: MOLT-4, 48 h, read-out: GI. In a few lines: as §1
The nature of experiment [11]: Growth inhibition of human RXF393 cells at 10 uM after 48 hrs by sulforhodamine B assay. The settings on record: RXF 393, 48 h, read-out: GI. In outline:
as §1

Experiment [12] is described as follows: Growth inhibition of human OVCAR3 cells at 10 uM after 48 hrs by sulforhodamine B assay. To be noted: OVCAR-3, 48 h, read-out: GI. In a few lines:
as §1

In another experiment the test system is SK-MEL-5. As to the kind of experiment: Growth inhibition of human SK-MEL-5 cells at 10 uM after 48 hrs by sulforhodamine B assay. The settings on record: SK-MEL-5, 48 h, read-out: GI. In a few lines: as §1
Experiment [13] in a line: Growth inhibition of human UACC62 cells at 10 uM after 48 hrs by sulforhodamine B assay. To be noted: UACC-62, 48 h, read-out: GI. In a few lines: as §2
The next experiment concerns U-251. Kind of experiment: Growth inhibition of human U251 cells at 10 uM after 48 hrs by sulforhodamine B assay. The settings on record: U-251, 48 h, read-out: GI. In outline: as §2
A short description of experiment [14]: Growth inhibition of human BT549 cells at 10 uM after 48 hrs by sulforhodamine B assay. To be noted: BT-549, 48 h, read-out: GI. In a few lines: as §1

A value given as a limit tells only on which side of the number the result lay.

For the compound `COc1ccc(Cc2nnc(Nc3cccc(OC)c3)c3ccccc23)cc1`, the inhibition of growth at 10 µM in [1] is 40%; in [2] it was less than 30%; with Malme-3M, less than 30%; in [3], 53%; in the experiment on NCI-H226, 37%; in the experiment on 786-0, less than 30%. Also, the inhibition of growth at 10 µM was 33% in experiment [4]; less than 30% in experiment [5]; less than 30% in experiment [6]; less than 30% in the experiment on ACHN; less than 30% in experiment [7]; less than 30% in experiment [8]. Further, the inhibition of growth at 10 µM is 35% in the experiment with SR; less than 30% in experiment [9]; less than 30% in experiment [10]; 32% in [11]; less than 30% in experiment [12]; less than 30% in the experiment with SK-MEL-5. Moreover, the inhibition of growth at 10 µM (in [13]; in the experiment with U-251; in experiment [14]) was less than 30% each time.
On to `COc1ccc(Cc2nnc(Nc3ccc(NC(=O)Nc4ccccc4)cc3)c3ccccc23)cc1`, for which the inhibition of growth at 10 µM in experiment [1] is 35%; in [2] it was less than 30%; in the experiment on Malme-3M, less than 30%; in experiment [3] it was less than 30%; with NCI-H226, less than 30%; in the experiment on 786-0, 36%. Also, the inhibition of growth at 10 µM (in experiment [4]; in [5]; in [6]; with ACHN; in experiment [7]; in experiment [8]) was less than 30% throughout. The inhibition of growth at 10 µM in the experiment on SR is less than 30%; in experiment [9] it was less than 30%; in experiment [10] it was 30%; in experiment [11] it was 49%; in [12] it was less than 30%; in the experiment on SK-MEL-5, less than 30%. In addition, the inhibition of growth at 10 µM in experiment [13] is less than 30%; in the experiment on U-251 it was 32%; in experiment [14], less than 30%.
`COc1ccc(Cc2nnc(Nc3ccc(NC(=O)Nc4cccc(C(F)(F)F)c4)cc3)c3ccccc23)cc1`: the inhibition of growth at 10 µM in [1] is 42%; in experiment [2], less than 30%; with Malme-3M, less than 30%; in experiment [3], less than 30%; in the experiment with NCI-H226, less than 30%; in the experiment on 786-0, 41%. Besides, the inhibition of growth at 10 µM in [4] was less than 30%; in [5], less than 30%; in experiment [6], less than 30%; in the experiment on ACHN, 41%; in experiment [7] it was less than 30%; in [8] it was less than 30%. The inhibition of growth at 10 µM in the experiment with SR was 34%; in experiment [9], less than 30%; in experiment [10], 37%; in experiment [11] it was 50%; in experiment [12], less than 30%; with SK-MEL-5, less than 30%. Further, the inhibition of growth at 10 µM in [13] was less than 30%; in the experiment with U-251, 30%; in experiment [14], less than 30%.
Take `COc1ccc(Cc2nnc(Nc3ccc(OC)cc3)c3ccccc23)cc1`: the inhibition of growth at 10 µM in experiment [1] was 34%; in experiment [2], less than 30%; in the experiment with Malme-3M, less than 30%; in experiment [3], 55%; in the experiment with NCI-H226, less than 30%; in the experiment on 786-0, less than 30%. For the same compound, the inhibition of growth at 10 µM (in [4]; in [5]; in experiment [6]; in the experiment on ACHN; in experiment [7]; in [8]) was less than 30% in each case. Besides, the inhibition of growth at 10 µM in the experiment on SR was 34%; in experiment [9] it was less than 30%; in experiment [10], 31%; in [11], less than 30%; in [12], less than 30%; with SK-MEL-5, less than 30%. For the same compound, the inhibition of growth at 10 µM is 34% in experiment [13], less than 30% in the experiment on U-251 and less than 30% in experiment [14].
`COc1ccc(Cc2nnc(Nc3ccc(NC(=O)Nc4ccc(C#N)cc4)cc3)c3ccccc23)cc1`: the inhibition of growth at 10 µM was 44% in [1]; less than 30% in [2]; 42% in the experiment on Malme-3M; less than 30% in experiment [3]; less than 30% in the experiment with NCI-H226; 83% in the experiment with 786-0. Further, the inhibition of growth at 10 µM in experiment [4] is 46%; in experiment [5], 37%; in experiment [6] it was 36%; in the experiment on ACHN it was 48%; in experiment [7], less than 30%; in [8], less than 30%. The inhibition of growth at 10 µM with SR was 43%; in [9], less than 30%; in experiment [10], 56%; in experiment [11] it was 110%; in experiment [12], less than 30%; with SK-MEL-5, less than 33%. The inhibition of growth at 10 µM in [13] was less than 30%; with U-251 it was 63%; in experiment [14], 51%.
`COc1ccc(Cc2nnc(Nc3ccc(NC(=O)Nc4ccccc4Cl)cc3)c3ccccc23)cc1`: the inhibition of growth at 10 µM is less than 30% in experiment [1]; less than 30% in experiment [2]; less than 30% in the experiment with Malme-3M; less than 30% in experiment [3]; less than 30% with NCI-H226; 41% in the experiment with 786-0. The inhibition of growth at 10 µM (in experiment [4]; in experiment [5]; in [6]; with ACHN; in [7]; in [8]) was less than 30% throughout. Also, the inhibition of growth at 10 µM was less than 30% with SR; less than 30% in experiment [9]; less than 30% in experiment [10]; 48% in experiment [11]; less than 30% in experiment [12]; less than 30% in the experiment on SK-MEL-5. The inhibition of growth at 10 µM (in [13]; with U-251; in experiment [14]) was less than 30% in each case.

The record behind these values is ChEMBL document CHEMBL3779892, “Increasing the binding affinity of VEGFR-2 inhibitors by extending their hydrophobic interaction with the active site: Design, synthesis and biological evaluation of 1-substituted-4-(4-methoxybenzyl)phthalazine derivatives” (Eur J Med Chem, 2016).
